PglD DTNB: inhibitors of Campylobacter jejuni PglD acetyltransferase; purified PglD enzyme, DTNB colorimetric CoA detection; 0.098% of 360,000 active; inhibition, % at 12.5 µM; in the data active means inhibition above about 16%, passing the limit was not always enough
E-sel inducer: E-selectin induction on HUVECs | activation, % at 7.58 µM | 0.37% of 260,000 active | HUVEC E-selectin immunofluorescence imaging; normalized: neutral wells 0, TNF-alpha wells 100 | AID 686992 | P16581;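 active means mean E-selectin-positive cell signal at least 10% of the positive control, reached in at least 60% of replicates, without over 20% cell loss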
Target sequence (P16581 whole entry, looked up): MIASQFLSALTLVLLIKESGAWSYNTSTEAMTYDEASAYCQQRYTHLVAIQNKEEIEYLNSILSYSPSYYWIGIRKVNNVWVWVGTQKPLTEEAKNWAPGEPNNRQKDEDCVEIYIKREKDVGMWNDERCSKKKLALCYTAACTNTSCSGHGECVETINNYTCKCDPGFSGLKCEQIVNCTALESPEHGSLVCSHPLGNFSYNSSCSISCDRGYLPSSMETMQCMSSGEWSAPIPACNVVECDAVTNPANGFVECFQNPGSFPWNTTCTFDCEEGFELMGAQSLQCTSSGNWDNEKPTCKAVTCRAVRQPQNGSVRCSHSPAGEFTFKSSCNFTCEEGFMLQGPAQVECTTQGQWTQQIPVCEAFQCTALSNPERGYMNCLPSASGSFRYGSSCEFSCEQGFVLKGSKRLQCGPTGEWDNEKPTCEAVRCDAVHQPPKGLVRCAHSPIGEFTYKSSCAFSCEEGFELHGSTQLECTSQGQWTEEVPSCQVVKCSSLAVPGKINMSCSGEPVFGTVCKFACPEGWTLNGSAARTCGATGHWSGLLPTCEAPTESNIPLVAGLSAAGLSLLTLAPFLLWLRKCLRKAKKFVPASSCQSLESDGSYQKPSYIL
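Test system: HUVEC; input: 3,000 HUVEC/well; measured by: immunofluorescence imaging; read-out: % PE-positive cells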
FGF22 binding: shifts melting point of recombinant human FGF22; recombinant FGF22 thermal shift, SYPRO orange fluorescence; percent of sucrose octasulfate shift, DMSO zero; AID 651658; Q9HCT0; activity (Tm shift, normalised), % at 9.99 µM; 1.5% of 340,000 active;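 active means mean Tm shift, scaled 0 neutral to 100 positive control, at about 1.3% or above, every replicate too, limit read from the data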
XiGFP reactiv: X-chromosome reactivation activator | XiGFP mouse fibroblasts, % GFP-positive cells imaging, 3 d; cells co-treated with 5-aza-dC sensitizer; scaled so ellipticine positive control = 100% | activation, % at 7.58 µM | 0.055% of 360,000 active | AID 743238;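 active means mean normalized replicate activation at least 10% and every replicate at or above 10%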;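 further: 0% = median of on-plate neutral control wells and 100% = ellipticine 6 µM median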
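assay system = SV40-immortalized XiGFP fibroblast cells, line 68-5-11 | buffer or medium = DMEM plus 5-aza-dC sensitizer | doses = single-point pinned compound dosing | times = 3-day compound exposure, then 15 min fixation at room temperature | benchmarks = positive control ellipticine, 6 µM final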
Statin myotox sup: suppression of simvastatin myotoxicity; C2C12 myotubes + simvastatin, ATP luminescence, 48 h; scaled: DMSO 0, geranylgeraniol control 100; rescue of ATP level, % at 7.49 µM; 0.78% of 330,000 active;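 active means mean ATP rescue above about 67%, or every replicate alone reaching that limit, limit read from the data, passing the limit was not always enough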;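 further: myotubes were challenged with 10 µM simvastatin during compound exposure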
DENV2 CPE: protects cells from dengue virus 2 cytopathic effect; CPE inhibition, % at 9.99 µM; 1.7% of 350,000 active; DENV2-infected cells, cytopathic effect rescue, plate reader; in the data active means CPE inhibition above about 20%, passing the limit was not always enough; tested in BHK-21 cells;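 further: 0% = median of neutral control wells and 100% = median of positive control wells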
* hit, by the source's call; ? = inconclusive; nt = not tested or not shown; ! = not active in a repeat. In the library only some 3.3% were active in any assay of this set; here they are far more common.

SMILES	PglD DTNB	E-sel inducer	FGF22 binding	XiGFP reactiv	Statin myotox sup	DENV2 CPE
C[C@H](O)C#Cc1ccc([C@H]2[C@H]3CN(C(=O)c4ccc(F)cc4)CCCCN3[C@H]2CO)cc1	0	-1	0	0	nt	0
COC(=O)c1ccc(NC(=O)CNCc2ccncc2)cc1	nt	?	nt	0	nt	nt
CC(=O)c1ccc(OCC(O)COc2ccc(C(C)=O)cc2)cc1	-3	nt	nt	nt	-3	nt
NC(=O)C1CCN(Cc2nc3cc(Cl)ccc3c(=O)[nH]2)CC1	6	nt	nt	nt	102*	nt
CCn1cc(/C=C(\NC(=O)c2ccccc2OC)C(=O)NCCN2CCOCC2)c2ccccc21	3	0	0	0	-4	22*
CCn1nnc(NC(=O)c2ccc([N+](=O)[O-])o2)n1	nt	nt	43*	0	nt	-7
C[C@@H]1CN([C@@H](C)CO)C(=O)c2cc(-c3cccc(F)c3)cnc2O[C@@H]1CN(C)C(=O)C1CCCCC1	2	1	0	0	3	10
CN(C)N=Nc1ccc(S(=O)(=O)NC(Cc2ccccc2)C(=O)O)cc1 (stereo not given)	1	0	0	0	2	-1
O=C(C1=NN[C@@H]2C(=O)N(c3ccccc3C(F)(F)F)C(=O)[C@H]12)c1cnccn1	nt	27*	0	0	nt	-1
FC(F)(F)c1cccc(-c2noc(CN3CCOCC3)n2)c1	nt	nt	nt	nt	-8	nt
Cc1ccc(CSc2nnc(-c3cccs3)n2C)cc1	nt	nt	nt	nt	7	nt
CC=Cc1ccc2n(c1=O)C[C@H]1[C@H](CO)[C@@H](C(=O)N(C)C)[C@@H]2N1Cc1cc(F)ccc1F (mixture of isomers)	-1	0	0	1	8	-3
CC(C)COCC(O)CC(Cc1ccccc1)C(=O)NN (stereo not given)	nt	nt	43*	0	nt	10
Cc1ccc(S(=O)(=O)Nc2cccc(C(=O)NCCCn3ccnc3)c2)cc1F	nt	1	0	0	-1	54*
O=C(Nc1ccc(Cl)cc1)Nc1ccccc1NS(=O)(=O)c1cccs1	nt	1	0	0	-6	3
COc1ccc(C(c2nnnn2CC2CCCO2)N2CCN(c3ccccc3)CC2)cc1 (stereo not given)	1	nt	nt	nt	5	nt
O=C(NCc1ccc(F)cc1)[C@H]1[C@H](CO)[C@H]2Cn3c(cccc3=O)[C@@H]1N2CC1CCCC1	2	-1	0	0	-3	43*
CC(=O)NC[C@@H]1[C@@H](c2ccc(-c3ccccc3F)cc2)[C@@H](CO)N1C(C)=O	-1	0	1	0	10	20*
O=C(Nc1nc2ccccc2n1CCN1CCOCC1)c1ccc(COc2ccccc2Br)o1	nt	nt	43*	0	nt	3
C[C@H](CO)N1C[C@H](C)[C@@H](CN(C)Cc2ccc3c(c2)OCO3)Oc2ccc(NS(=O)(=O)c3cccs3)cc2CC1=O	3	-9	0	0	59	7
C[C@H]1CN([C@@H](C)CO)S(=O)(=O)c2ccc(C#CCN(C)C)cc2O[C@@H]1CN(C)C(=O)C1CCC1	-2	1	0	-1	-2	27*
CCOC(=O)c1cc(=O)n(Cc2ccccc2C)c2ccccc12	-2	nt	0	nt	103*	-6
C[C@@H]1CN([C@@H](C)CO)C(=O)c2cccc(NC(=O)C3CCCCC3)c2O[C@@H]1CN(C)Cc1ccccc1	nt	0	0	0	nt	-9
COc1cccc(CNC(=O)C[C@@H]2C=C[C@H](NC(=O)C3CCC3)[C@@H](CO)O2)c1	nt	0	nt	1	0	nt
N#Cc1ccc(-c2ccc([C@H]3[C@H](CO)N4CCCCN(S(=O)(=O)c5ccccc5)C[C@@H]34)cc2)cc1	4	0	0	0	nt	34*
SMILES	PglD DTNB	E-sel inducer	FGF22 binding	XiGFP reactiv	Statin myotox sup	DENV2 CPE
COC(=O)[C@@]1(Cc2ccccc2)[C@H]2C(=O)N(C)C(=O)[C@H]2[C@H]2CN=C(SCc3ccc(Cl)cc3)N21	4	-1	43*	0	-12	-4
N#Cc1cccc(-c2ccc3c(c2)[C@@H]2[C@@H](CCN2S(=O)(=O)c2ccccc2F)[C@@H](CO)N3)c1	1	0	0	0	-10	6
CCCCC[C@H]1CN(CCc2ccccc2)C(=O)[C@@H]1CC(=O)NCc1ccc(OC)cc1	-4	nt	0	0	22	24*
CN1CCCCN2[C@H](C1)[C@H](c1ccc(-c3ccc(F)cc3)cc1)[C@@H]2CO	-2	0	1	0	-10	?
Cc1ccc(S(=O)(=O)NNC(=O)C23CCC(CC2)C3)cc1	-4	1	43*	0	-7	-1
CC(=O)N(C)C[C@H]1[C@@H](c2ccc(-c3cccc(F)c3)cc2)[C@@H](CO)N1C(C)=O	nt	0	nt	0	nt	2
O=C(CN1CCOCC1)NCC[C@@H]1CC[C@@H](NC(=O)c2ccc3c(c2)OCO3)[C@@H](CO)O1	-4	0	0	0	-9	-7
COC(=O)c1noc(C)c1-c1ccnn1C(=O)c1ccc(C)cc1	6	29*	0	0	nt	2
COc1cccc(-c2ccc3c(c2)[C@H]2[C@H](CCN2S(=O)(=O)c2cn(C)cn2)[C@H](CO)N3)c1	-1	0	0	0	-14	-4
C[C@H]1CN(C)C(=O)c2cc(N)ccc2O[C@@H]1CN(C)C	nt	nt	nt	0	nt	nt
CCCC#Cc1ccc2c(c1)O[C@H](CN(C)Cc1ccncc1)[C@H](C)CN([C@H](C)CO)S2(=O)=O	-1	0	0	0	-14	6
CCC(=O)NNC(=O)CCC(=O)Nc1ccc(C)cc1C	nt	0	43*	0	3	-2
CC(C)NC(=O)Nc1ccc2c(c1)CC(=O)N([C@@H](C)CO)C[C@H](C)[C@H](CN(C)C(=O)NC(C)C)O2	0	2	0	0	10	?

Screens (PubChem)
